Measured values reported in ChEMBL document CHEMBL2385035 (J Med Chem, 2013).
The source made the active and inactive calls. No cut-off for these calls is given here.

Tests used:
[1] = Apparent permeability in MDCK cells expressing MDR1 at 3 uM after 60 mins by LC-MS/MS analysis; format: ADME, cell-based, Canis lupus familiaris; settings: dog
Mus musculus [2] = assay: In vivo inhibition of ASBT in C57BL/6J mouse assessed as increase in fecal bile acid excretion measured for 24 hrs relative to 264W94; format: functional, Feces; design: concentration or dose not given beside the values
Mus musculus [3] = assay: In vivo inhibition of ASBT in C57BL/6J mouse assessed as increase in fecal bile acid excretion measured for 24 hrs; format: functional; settings: Feces
[4] = Drug recovery in Sprague-Dawley rat feces at 10 mg/kg, po; format: ADME, organism-based; design: dose 10 mg/kg, route oral; settings: read-out: Drug recovery
[5] = Half life in Sprague-Dawley rat intestine at 10 mg/kg, po; format: ADME, organism-based; design: dose 10 mg/kg, route oral
[6] = molecular target: T1, Ileal sodium/bile acid cotransporter (Rattus norvegicus, UniProt Q62633); assay: Inhibition of rat ASBT expressed in HEK293 cells assessed as inhibition of [3H]-taurocholate uptake after 90 mins by scintillation counting analysis; format: cell-based
T1 sequence (Q62633 whole entry): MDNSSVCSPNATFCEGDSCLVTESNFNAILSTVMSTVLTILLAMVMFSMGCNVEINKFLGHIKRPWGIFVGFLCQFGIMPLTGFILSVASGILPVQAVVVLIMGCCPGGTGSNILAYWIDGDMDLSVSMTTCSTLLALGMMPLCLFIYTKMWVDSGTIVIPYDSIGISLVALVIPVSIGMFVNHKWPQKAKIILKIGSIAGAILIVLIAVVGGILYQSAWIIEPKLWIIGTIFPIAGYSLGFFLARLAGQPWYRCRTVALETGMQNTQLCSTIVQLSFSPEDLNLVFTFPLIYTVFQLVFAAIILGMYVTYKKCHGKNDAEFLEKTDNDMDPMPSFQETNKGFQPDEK

[7] = molecular target: T2, Ileal sodium/bile acid cotransporter (Mus musculus, UniProt P70172); assay: Inhibition of mouse ASBT expressed in HEK293 cells assessed as inhibition of [3H]-taurocholate uptake after 90 mins by scintillation counting analysis; format: cell-based
T2 sequence (P70172 whole entry): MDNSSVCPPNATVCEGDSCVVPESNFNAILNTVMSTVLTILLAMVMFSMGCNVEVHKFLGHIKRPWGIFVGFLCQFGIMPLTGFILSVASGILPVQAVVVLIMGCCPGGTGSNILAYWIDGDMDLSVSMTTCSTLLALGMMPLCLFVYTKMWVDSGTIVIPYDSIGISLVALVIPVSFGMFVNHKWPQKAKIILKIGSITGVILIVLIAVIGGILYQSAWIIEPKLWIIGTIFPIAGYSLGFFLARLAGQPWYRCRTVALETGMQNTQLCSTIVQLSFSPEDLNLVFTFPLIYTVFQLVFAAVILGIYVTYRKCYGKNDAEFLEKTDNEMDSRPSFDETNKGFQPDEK

[8] = Cmax in Sprague-Dawley rat portal vein blood at 10 mg/kg, po; format: ADME, organism-based; design: dose 10 mg/kg, route oral
Procedure, shortened: (§1)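 Fed male SD rats given a single oral gavage dose of 10 mg/kg. Maximum parent drug concentration measured in portal vein blood and in systemic blood.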

[9] = Cmax in Sprague-Dawley rat systemic blood at 10 mg/kg, po; format: ADME, organism-based; design: dose 10 mg/kg, route oral; procedure, shortened: as §1
[10] = molecular target: T3, Ileal sodium/bile acid cotransporter (Homo sapiens, UniProt Q12908); assay: Inhibition of human ASBT expressed in HEK293 cells assessed as inhibition of [3H]-taurocholate uptake after 90 mins by scintillation counting analysis; format: cell-based
T3 sequence (Q12908 whole entry): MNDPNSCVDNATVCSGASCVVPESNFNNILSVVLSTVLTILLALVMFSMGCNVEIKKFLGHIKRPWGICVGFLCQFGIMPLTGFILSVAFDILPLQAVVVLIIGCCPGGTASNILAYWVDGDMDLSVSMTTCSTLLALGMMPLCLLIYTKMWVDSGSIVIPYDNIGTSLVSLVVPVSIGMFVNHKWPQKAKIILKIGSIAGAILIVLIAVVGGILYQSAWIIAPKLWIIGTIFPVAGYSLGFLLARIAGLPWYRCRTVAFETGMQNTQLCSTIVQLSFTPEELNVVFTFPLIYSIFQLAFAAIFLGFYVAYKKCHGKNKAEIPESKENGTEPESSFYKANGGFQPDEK

[11] = Thermal stability of the compound; format: physicochemical
[12] = Aqueous solubility of the compound; format: physicochemical; settings: buffer
Rattus norvegicus [13] = assay: Antidiabetic activity in Zucker diabetic fatty rat assessed as increase in total GLP-1 level at 0.05 to 10 mg/kg, po bid for 2 weeks measured on day 14 relative to vehicle-treated control; format: functional, organism-based
Procedure, shortened: (§2)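 Male ZDF rats, 8 weeks old, dosed orally twice daily for 14 days in two separate studies. Day-14 tail-vein blood sampled for HbA1c and for plasma glucose (nonfasted), insulin and total GLP-1. Compared with vehicle-treated animals, significance at p < 0.05.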

Rattus norvegicus [14] = assay: Antidiabetic activity in Zucker diabetic fatty rat assessed as increase in plasma insulin level at 0.05 to 10 mg/kg, po bid for 2 weeks measured on day 14 relative to vehicle-treated control; format: functional, organism-based; procedure, shortened: as §2
Rattus norvegicus [15] = assay: Antidiabetic activity in Zucker diabetic fatty rat assessed as reduction in non-fasted plasma glucose level at 0.05 to 10 mg/kg, po bid for 2 weeks measured on day 14 relative to vehicle-treated control; format: functional; design: scale not given: the % may be the effect or the level left; settings: dose mg/kg 0.05-10; procedure, shortened: as §2
Rattus norvegicus [16] = assay: Antidiabetic activity in Zucker diabetic fatty rat assessed as reduction in blood HbA1c level at 0.05 to 10 mg/kg, po bid for 2 weeks measured on day 14 relative to vehicle-treated control; format: functional; design: scale not given: the % may be the effect or the level left; settings: dose mg/kg 0.05-10; procedure, shortened: as §2
Rattus norvegicus [17] = assay: Antidiabetic activity in Zucker diabetic fatty rat assessed as increase in fecal bile acid excretion at 0.05 to 10 mg/kg, po bid for 2 weeks measured for 24 hrs post last dose relative to vehicle-treated control; format: functional, Feces; settings: dose mg/kg 0.05-10

| SMILES | Papp at 1 h, 3 µM [1] [×10⁻⁶ cm/s] | Cmax [8] [ng/mL] | Cmax [9] [ng/mL] | IC50 [10] [nM] | other results |
| --- | --- | --- | --- | --- | --- |
| CCCC[C@]1(CC)CS(=O)(=O)c2cc(CCC(=O)NCC(=O)O)c(OC)cc2[C@@H](c2ccccc2)N1 | 1.2 | – | – | – | – |
| CCCC[C@]1(CC)CS(=O)(=O)c2cc(CCCP(=O)(O)O)c(OC)cc2[C@@H](c2ccccc2)N1 | 0.7 | – | – | – | – |
| CCCC[C@]1(CC)CS(=O)(=O)c2cc(CCCS(=O)(=O)O)c(OC)cc2[C@@H](c2ccccc2)N1 | 0.7 | – | – | – | – |
| CCCC[C@]1(CC)CS(=O)(=O)c2cc(CCC(=O)NCS(=O)(=O)O)c(OC)cc2[C@@H](c2ccccc2)N1 | 0.7 | – | – | – | – |
| CCCC[C@]1(CC)CS(=O)(=O)c2cc(CNCCS(=O)(=O)O)c(OC)cc2[C@@H](c2ccccc2)N1 | 1 | 7 | – | – | Efficacy (Mus musculus [2]): 73%; ED50 (Mus musculus [3]): 2.7 mg/kg; dose excreted [4]: 100%; half-life [5]: > 12 h; IC50 [6]: 2.3 nM; IC50 [7]: 0.9 nM |
| CCCC[C@]1(CC)CS(=O)(=O)c2cc(CN[C@@H](CC(=O)O)C(=O)O)c(OC)cc2[C@@H](c2ccccc2)N1 | 0.6 | 93 | 1 | – | – |
| CCCC[C@]1(CC)CS(=O)(=O)c2cc(CN[C@@H](CO)C(=O)O)c(OC)cc2[C@@H](c2ccccc2)N1 | 0.5 | 12 | 24 | – | Efficacy (Mus musculus [2]): 47%; ED50 (Mus musculus [3]): 0.012 mg/kg; dose excreted [4]: 63%; half-life [5]: 8 h |
| CCCC[C@]1(CC)CS(=O)(=O)c2cc(CNCP(=O)(O)O)c(OC)cc2[C@@H](c2ccccc2)N1 | – | – | – | > 3000 | – |
| CCCC[C@]1(CC)CS(=O)(=O)c2cc(CNCC(=O)O)c(OC)cc2[C@@H](c2ccccc2)N1 | 2.7 | 27 | 1 | 4 | Stability [11]: Unstable; solubility [12]: ≥ 200 µg/mL; Activity (Rattus norvegicus [13]): Active; Activity (Rattus norvegicus [14]): Active; Activity (Rattus norvegicus [15]): >50%; Activity (Rattus norvegicus [16]): 1.3%; fold change (FC) (Rattus norvegicus [17]): 7; Efficacy (Mus musculus [2]): 98%; ED50 (Mus musculus [3]): 0.017 mg/kg; dose excreted [4]: 92%; half-life [5]: > 12 h; IC50 [6]: 0.2 nM; IC50 [7]: 0.3 nM |
| CCCC[C@]1(CC)CS(=O)(=O)c2cc(CN(C)CCC(=O)O)c(OC)cc2[C@@H](c2ccccc2)N1 | – | – | – | 367 | – |
| CCCC[C@]1(CC)CS(=O)(=O)c2cc(C(CC(=O)O)CC(=O)O)c(OC)cc2[C@@H](c2ccccc2)N1 | 0.5 | 333 | 19 | > 3000 | – |
| CCCC[C@]1(CC)CS(=O)(=O)c2cc(CN[C@H](CC(=O)O)C(=O)O)c(OC)cc2[C@@H](c2ccccc2)N1 | 0.7 | 11 | 1 | – | Efficacy (Mus musculus [2]): 70%; ED50 (Mus musculus [3]): > 1 mg/kg; dose excreted [4]: 100% |
| CCCC[C@]1(CC)CS(=O)(=O)c2cc(CS(=O)(=O)O)c(OC)cc2[C@@H](c2ccccc2)N1 | 0.9 | 170 | 3 | – | – |
| CCCC[C@]1(CC)CS(=O)(=O)c2cc(CCC(=O)O)c(OC)cc2[C@@H](c2ccccc2)N1 | 38.3 | – | – | – | – |
| CCCC[C@]1(CC)CS(=O)(=O)c2cc(OCCP(=O)(O)O)c(OC)cc2[C@@H](c2ccccc2)N1 | 0.8 | 82 | 16 | 44 | – |
| CCCC[C@]1(CC)CS(=O)(=O)c2cc(CNC(=O)C(=O)O)c(OC)cc2[C@@H](c2ccccc2)N1 | – | 87 | – | – | – |
| CCCC[C@]1(CC)CS(=O)(=O)c2cc(OCCCP(=O)(O)O)c(OC)cc2[C@@H](c2ccccc2)N1 | 1 | 260 | 7 | 133 | – |
| CCCC[C@]1(CC)CS(=O)(=O)c2cc(OCCCS(=O)(=O)O)c(OC)cc2[C@@H](c2ccccc2)N1 | 0.8 | 289 | 1 | 50 | – |
